NRP1-CendR mod: modulators of CendR peptide binding to NRP-1, primary screen, biochemical, fluorescence polarization, uHTS. Neuropilin-1 (Homo sapiens), O14786. FAM-RPARPAR peptide binding to NRP-1. inhibition, % at 25 µM. actives 0.85% (n = 360,000);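 active means inhibition or corrected inhibition above about 18%, plus a signal ratio from 0.5 to 1.5, limit read from the data, passing the limit was not always enough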
Target sequence (O14786 whole entry, looked up): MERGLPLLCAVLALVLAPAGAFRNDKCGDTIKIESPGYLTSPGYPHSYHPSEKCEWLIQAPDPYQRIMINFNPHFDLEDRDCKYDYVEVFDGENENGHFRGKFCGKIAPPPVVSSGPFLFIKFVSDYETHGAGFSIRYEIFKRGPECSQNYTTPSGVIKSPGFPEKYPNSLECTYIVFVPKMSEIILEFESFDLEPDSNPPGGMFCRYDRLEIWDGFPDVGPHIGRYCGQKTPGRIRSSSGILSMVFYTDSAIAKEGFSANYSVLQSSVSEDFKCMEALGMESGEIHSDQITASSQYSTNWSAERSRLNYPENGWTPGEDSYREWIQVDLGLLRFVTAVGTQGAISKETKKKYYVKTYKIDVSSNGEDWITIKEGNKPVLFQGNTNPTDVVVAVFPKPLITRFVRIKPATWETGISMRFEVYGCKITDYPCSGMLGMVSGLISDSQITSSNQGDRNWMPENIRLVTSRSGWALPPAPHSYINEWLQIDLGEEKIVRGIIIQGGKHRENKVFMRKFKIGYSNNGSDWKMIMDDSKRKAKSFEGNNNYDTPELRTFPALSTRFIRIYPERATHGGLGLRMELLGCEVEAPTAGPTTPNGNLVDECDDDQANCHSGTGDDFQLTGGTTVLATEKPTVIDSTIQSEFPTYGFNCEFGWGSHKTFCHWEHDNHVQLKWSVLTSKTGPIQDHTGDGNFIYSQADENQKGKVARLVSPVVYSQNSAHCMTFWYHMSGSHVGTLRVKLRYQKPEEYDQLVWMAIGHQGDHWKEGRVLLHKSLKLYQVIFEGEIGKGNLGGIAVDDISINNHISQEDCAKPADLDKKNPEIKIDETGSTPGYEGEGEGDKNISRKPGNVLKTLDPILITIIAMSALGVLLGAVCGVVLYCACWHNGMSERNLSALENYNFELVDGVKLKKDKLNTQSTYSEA
ABCB6 inh 2: ABCB6 transporter inhibitors, primary screen, K562-ABCB6 cells, flow cytometry, MLPCN library; ATP-binding cassette sub-family B member 6 (Homo sapiens), Q9NP58; K562-ABCB6 porphyrin accumulation, 1 h; stronger effect = lower value; fluorescence ratio to DMSO, % at 10 µM; actives 0.19% (n = 360,000); AID 602162, 2011;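 active means fluorescence ratio to DMSO below 75%, the collection mean minus 3 SD; inconclusive means too few cells collected in the well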;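 further: signal is porphyrin accumulated inside mitochondria; lower ratio means ABCB6 inhibition with less porphyrin fluorescence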
Granule exo inh: LAMP-1 surface exposure blockers, TALL-104 cells – cell-based, flow cytometry, MLPCN library, primary screen | TALL-104 LAMP-1 surface exposure; cells stimulated with thapsigargin and PMA | inhibition, % at 10 µM | actives 0.66% (n = 360,000);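 active means inhibition above about 55%, limit read from the data; inconclusive means no clear call, values can overlap the other calls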
ATG4B inh: ATG4B protease inhibitors, primary screen, biochemical, fluorescence, uHTS. ATG4B cleavage of LC3-PLA2, NBD-HPC fluorescence, 1 h. inhibition, % at 8.33 µM. actives 0.51% (n = 340,000). AID 504462, 2011; in the data active means inhibition above about 40%
Myeloid diff 2: induction of myeloid progenitor differentiation, primary screen, cell-based, flow cytometry, MLPCN library | ER-HoxA9 myeloid progenitors, lysozyme-GFP differentiation | AID 624256, 2012 | calls only at 10 µM | actives 1% (n = 360,000);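 active means normalized GFP-positive differentiation at or above the plate's own cutoff, the solvent-only control mean plus 3 SD; inconclusive means no clear call, values can overlap the other calls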;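 further: cells exposed to compound for four days before flow analysis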
Arrestin-AP2 inh: inhibitors of beta-arrestin/AP2 binding, primary screen, biochemical, GPCR trafficking, flow cytometry. beta-arrestin 1 C-terminal peptide binding to AP2 beta2-adaptin appendage (human). inhibition, % at 10 µM. FITC-arrestin peptide / GST-AP2 beads; AP2 beta2 appendage carries R879A mutation. actives 0.31% (n = 340,000). AID 504490, 2011;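 active means inhibition above a set limit, near 3 SD of compounds lacking own fluorescence, cut at about 54% in these data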
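System: GST-AP2 R879A glutathione beads; medium: PBS, Tween 20 0.05%, BSA 0.1%; reagent: fluorescein-tagged arrestin peptide at 50 nM final; schedule: pre-incubation 12 min, peptide binding 1 h, room temperature; detection: flow cytometry, FL1 (488/535 nm); read-out: inhibition as reduced fluorescein signal on beads, percent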
Of the large screens only hits and unclear results are named; the others gave an inactive call. Most compounds without a hit are left out; they make up all but 3.3% or so of the library.

CSCC[C@H](NC(=O)Cc1ccc(Cl)cc1)C(=O)N1CCC2(CC1)NCCc1[nH]cnc12	Myeloid diff 2 active
O=C(CC1SC(N2CCCCC2)=NC1=O)Nc1ccc(C(=O)NCCc2ccc(F)cc2)cc1 (stereo unspecified)	Myeloid diff 2 active
CCC(C)[C@H](NC(=O)NCc1cccnc1)C(=O)OC (stereo partly specified)	none
O=C(Cn1ccc(NC(=O)OCc2ccccc2)nc1=O)NCCCc1ccccc1	none
COc1ccc(NS(=O)(=O)c2cc(N)ccc2N2CCCCC2)cc1	none
COC(=O)Nc1ccc2c(c1)N(C(=O)CCCl)c1ccccc1S2	Myeloid diff 2 active
CCCCCc1c(C)nc(SCC(=O)O)[nH]c1=O	none
CC1Cc2cc(-c3csc(NC(=O)Cc4ccccc4)n3)ccc2N1S(C)(=O)=O (stereo unspecified)	Myeloid diff 2 active
C#CCSc1n[nH]c(-c2ccco2)n1	Myeloid diff 2 active
O=S1(=O)CCOC[C@H](Cc2ccccc2)N1Cc1ccc(F)cc1	none
O=C(CN(C(=O)CNC(=O)c1ccco1)c1ccc2c(c1)OCO2)NC1CCCCC1	none
C=C[C@]12CC[C@H](OC(C)=O)CC1=CCC1C2CC[C@@]2(C)C1CCC21OCCO1 (stereo partly specified)	NRP1-CendR mod 22.2
CC(C)(C)OC(=O)[C@H](CCCCN)NC(=O)c1[nH]cnc1C(=O)N[C@@H](Cc1ccccc1)C(=O)OCc1ccccc1	NRP1-CendR mod 28, Myeloid diff 2 active
Cc1cc(N=Nc2ccccc2)c(NCC(O)C(O)C(O)CO)cc1C (stereo unspecified)	none
O=C(NCCCN1CCOCC1)c1ccc(Sc2ccccc2Cl)c([N+](=O)[O-])c1	none
COC(=O)CCCn1cc(CN(C)C2CN(Cc3cn(CCCC(=O)OC)nn3)S(=O)(=O)C2)nn1 (stereo unspecified)	none (no result: ATG4B inh, Arrestin-AP2 inh)
CC(C)Cc1ccc(C(C)C(=O)O)cc1 (stereo unspecified)	Myeloid diff 2 active
O=C(NCCCN1CCCCCC1)c1ccc(CS(=O)(=O)Cc2ccccc2F)o1	NRP1-CendR mod 30
CCOc1ccc(NC(=O)NCc2ccco2)cc1	none
CN1CCN(C(=O)CCCN2C(=O)/C(=C/c3ccccc3)SC2=S)CC1	Granule exo inh 61
O=C1CC(N2CCN(Cc3ccc4c(c3)OCO4)CC2)C(=O)N1c1cccc(Cl)c1 (stereo unspecified)	NRP1-CendR mod 37
Cc1cc(Oc2ccc(N)cn2)cc(C)c1Cl	none
Cc1ccc(NC(=O)[C@H](Cc2c[nH]c3ccccc23)NC(=O)[C@@H]2Cc3ccccc3CN2)c(C)c1	Myeloid diff 2 active
COc1ccc(-c2ccc(OC)c([C@H]3[C@H]4C=CC[C@@H](C)[C@@H]4C(=O)N3Cc3ccccc3)c2)cc1C	NRP1-CendR mod 28.9
NC(=O)CCN1CCN(Cc2nc(C(c3ccccc3)c3ccccc3)no2)CC1	none
CCc1nc2ccc(C(=O)N(C)CCN(C)C)cn2c1N(C)CCC(C)C	none (no result: ATG4B inh, Arrestin-AP2 inh)
CCOc1cc(C(=O)N(C)CC(=O)Nc2cccc(F)c2)ccc1OCC(=O)N1CCCCC1	none
CN(C)C(=O)COC(=O)c1ccccc1NC(=O)c1ccco1	Myeloid diff 2 active
O=C(NN=C1CCCCCCC1)c1ccc(F)cc1	none
CC(C)n1c2ccccc2c2nnc(SCC(=O)Nc3ccccc3C(=O)O)nc21	none
COc1ccc(C(C(=O)NCc2ccccc2)N(Cc2ccco2)C(=O)c2snc(C(N)=O)c2N)cc1OC (stereo unspecified)	Granule exo inh 55.7
CN(C)S(=O)(=O)c1ccc(N=Cc2c(C(F)(F)F)[nH]n(C)c2=O)cc1	Myeloid diff 2 active
Cc1ccc(/C(=N/Nc2ncnc3ccccc23)C(=O)O)cc1	none
COc1cc(C=C2C(=O)c3ccccc3C2=O)cc(OC)c1OC	Myeloid diff 2 active
Cc1ccc(NC2=CC(=O)CC(C)(C)C2)c(N)c1	Myeloid diff 2 active
CC(C)CN(C(=O)CN1CCN(c2ccc(F)cc2)CC1)c1c(N)n(CC(C)C)c(=O)[nH]c1=O	none

Compound activity deposited in PubChem BioAssay by several laboratories.
